The nature of experiment [1]: Antioxidant activity assessed DPPH scavenging activity. The format is functional. In a few lines: (§1)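 DPPH free-radical scavenging was measured in a cell-free system, with IC50 determined. Constituents were also screened at 500 μM.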
A general note: The DPPH test is a chemical assay of radical scavenging.

Experiment [2] is described as follows: Antioxidant activity assessed DPPH scavenging activity at 500 uM. The format is functional. A digest of the protocol:
as §1

Experiment [3] in a line: (§2) Anti-inflammatory activity in human neutrophils assessed as inhibition of FMLP/CB-induced superoxide anion generation. The format is functional, cell-based. As to conditions: Neutrophil. A digest of the protocol:
(§3)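 Human neutrophils were activated with FMLP plus cytochalasin B (FMLP/CB). IC50 is the concentration giving 50% inhibition of the response. Values are mean ± SEM, n = 3–4.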

Experiment [4] is described as follows: (§4) Anti-inflammatory activity in human neutrophils assessed as inhibition of FMLP/CB-induced elastase release. The format is functional, cell-based. Particulars: Neutrophil. A digest of the protocol:
as §3

The nature of experiment [5]: Anti-inflammatory activity in human neutrophils assessed as inhibition of FMLP/CB-induced elastase release at 10 ug/mL. The format is functional. Particulars: Neutrophil. In a few lines:
(§5)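 Human neutrophils were activated with FMLP/CB. Percentage inhibition of the response was measured with samples at 10 μg/mL. Values are mean ± SEM, n = 3–4, and significance was tested against the control value.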

Experiment [6] is described as follows: Anti-inflammatory activity in human neutrophils assessed as inhibition of FMLP/CB-induced superoxide anion generation at 10 ug/mL. The format is functional. As to conditions: Neutrophil. In a few lines:
as §5

Experiment [7] deals with Neutrophil. The description is as §2. The format is functional, cell-based. In a few lines: as §3
For experiment [8], the system named is Neutrophil. Described as §4. The format is functional, cell-based. A digest of the protocol: as §3

≈ marks a conversion by molar mass, not a printed value. Calls of active or inactive are those of the source. The calls are words filed in the database; no cut-off is given here.

From ChEMBL document CHEMBL1821666, “Anti-inflammatory principles from Cordyceps sinensis” (J Nat Prod, 2011) come the findings set out here.

What is called IC50 is the concentration at which inhibition is half-maximal. Usually inhibition stands for the drop in the measured response relative to a control, in per cent.

In experiment [1], `O=c1c(-c2ccc(O)c(O)c2)coc2cc(O)ccc12` registered a half-inhibitory concentration (IC50) of 32 µM.

As to `CC(C)[C@@H](C)/C=C/[C@@H](C)[C@H]1CC[C@H]2C3=CC=C4C[C@@H](O[C@@H]5O[C@H](CO)[C@@H](O)[C@H](O)[C@H]5O)CC[C@]4(C)[C@H]3CC[C@]12C`, the inhibition result in experiment [2] is “inactive”. Besides, the IC50 in experiment [3] turned out to be 5.42 µg/mL (≈ 9.7 µM); in experiment [4] it was 5.62 µg/mL (≈ 10.1 µM). Turning to `CC(C)C[C@@H]1NC(=O)[C@@H]2CC[C@@H](O)N2C1=O`, in experiment [2], the inhibition result was “inactive”. In the case of `CC(C)[C@@H]1NC(=O)[C@@H]2CCCN2C1=O`, the inhibition entry in experiment [2] was “inactive”. With `Cc1occc(=O)c1O`, the inhibition entry in experiment [2] is “inactive”. On to `O=C(O)c1cc2c([nH]c3ccccc32)c(-c2ccc(CO)o2)n1`, for which, in experiment [2], the inhibition result was “inactive”.

As for `O=C(O)c1ccco1`, the inhibition result in experiment [2] is “inactive”. Regarding `O=C1C[C@H](O)[C@@H](CO)O1`, the inhibition entry in experiment [2] was “inactive”. Turning to `O=C1N[C@@H](Cc2ccc(O)cc2)C(=O)N2CCC[C@@H]12`, the inhibition result in experiment [2] was “inactive”. Consider `O=C1N[C@@H](Cc2ccccc2)C(=O)N2CCC[C@@H]12`, for which the inhibition result in experiment [2] is “inactive”. With `O=C1O[C@H]([C@@H](O)CO)C(O)=C1O` [ASCORBIC ACID], in experiment [1], the 50% inhibitory concentration (IC50) was 38.6 µM. On to `O=c1c(-c2ccc(O)cc2)coc2cc(O)ccc12` [DAIDZEIN], for which the inhibition entry in experiment [2] was “inactive”. In addition, the 50% inhibitory concentration (IC50) in experiment [3] came out at 6.19 µg/mL (≈ 24.3 µM). As to `COc1cc(/C=C/C(=O)O[C@H]2CC[C@]34C[C@]35CC[C@]3(C)[C@@H]([C@H](C)CCC=C(C)C)CC[C@@]3(C)[C@@H]5CC[C@H]4C2(C)C)ccc1O` [GAMMA ORYZANOL], the inhibition at 10 µg/mL is 41.6% in experiment [5] and 28.2% in experiment [6]. Besides, the inhibition entry in experiment [2] was “inactive”.

Take `COc1ccc2c(c1)c(CC(=O)O)c(C)n2C(=O)c1ccc(Cl)cc1` [INDOMETHACIN]: the inhibition result in experiment [2] is “inactive”. The IC50 was 38.3 µg/mL (≈ 107 µM) in experiment [3] and 32 µg/mL (≈ 89.4 µM) in experiment [4]. On to `OCc1ccc(-c2nccc3c2[nH]c2ccccc23)o1` [PERLOLYRIN], for which, in experiment [2], the inhibition entry was “inactive”. Besides, the half-inhibitory concentration (IC50) in experiment [3] came out at 0.45 µg/mL (≈ 1.7 µM); in experiment [4], 1.68 µg/mL (≈ 6.36 µM). Besides, the inhibition entry in experiment [7] and in experiment [8] was “Dose-dependent effect” throughout.
